Source: PubChem
Shown are actives, neighbours in structure and some others; about 1.8% of the full set was active somewhere.
M4 antag: antagonists of human muscarinic M4 receptor (CHRM4); P08173; CHO-hM4 cells, ACh EC80, Fluo-8 calcium fluorescence; inhibition, % at 3 µM; hit rate 0.73% among 360,000; AID 624125;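 active = inhibition above its plate's cutoff, the mean inhibition of sample wells plus 3 SD, cut at about 27% in these data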
M5 ag: CHRM5 agonism in calcium assay. P08912. CHO-K1 hM5 cells, Fluo-8 calcium fluorescence; 0% DMSO wells, 100% maximal acetylcholine response. activation, % at 3 µM. hit rate 0.19% among 360,000;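 active = activation above the run's mean over test compounds plus 3 SD, cut at about 23% in these data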;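 also: signal is peak over basal fluorescence ratio across the kinetic read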
Target sequence (P08912 whole entry, looked up): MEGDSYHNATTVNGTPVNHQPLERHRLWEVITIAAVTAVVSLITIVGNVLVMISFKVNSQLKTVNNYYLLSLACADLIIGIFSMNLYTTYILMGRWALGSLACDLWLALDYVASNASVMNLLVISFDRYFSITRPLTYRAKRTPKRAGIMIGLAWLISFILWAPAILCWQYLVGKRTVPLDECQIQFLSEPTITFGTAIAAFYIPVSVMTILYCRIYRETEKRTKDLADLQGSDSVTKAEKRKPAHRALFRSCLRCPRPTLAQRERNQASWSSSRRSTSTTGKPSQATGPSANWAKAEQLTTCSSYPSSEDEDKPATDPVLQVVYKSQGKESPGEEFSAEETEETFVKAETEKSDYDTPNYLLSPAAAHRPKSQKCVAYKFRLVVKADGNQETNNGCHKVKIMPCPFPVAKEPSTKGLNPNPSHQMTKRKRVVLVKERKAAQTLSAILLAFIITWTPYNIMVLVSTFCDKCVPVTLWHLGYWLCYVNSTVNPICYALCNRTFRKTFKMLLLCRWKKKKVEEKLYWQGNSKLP
M5 antag: antagonists of human muscarinic M5 receptor (CHRM5) | CHO-hM5 cells, Fluo-8 calcium fluorescence, ACh EC80 | inhibition, % at 3 µM | P08912 | AID 624040 | hit rate 0.59% among 360,000;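 active = inhibition above a per-plate cutoff, the mean of that plate's test compounds plus 3 SD, cut at about 27% in these data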
CHRM4 PAM: potentiates acetylcholine response at human M4 receptor; P08173; CHO-K1 hM4/Gqi5, Fluo-8 calcium fluorescence, ACh EC20; 0% = ACh EC20, 100% = maximal ACh; activation, % at 3 µM; hit rate 0.4% among 360,000; AID 624126;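 active = activation above its plate's cutoff, the mean activation of sample wells plus 3 SD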
CHRM5 PAM: positive allosteric modulators of human muscarinic M5 receptor; activation, % at 3 µM; AID 624038; CHO-K1 hM5, Fluo-8 calcium, ACh EC20 PAM; 0% = ACh EC20, 100% = ACh EC100; hit rate 0.3% among 360,000; P08912;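 active = activation above the run cutoff, the mean activation of all test compounds plus 3 SD, cut at about 18% in these data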
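System: CHO-K1 hM5 cells. Reagent: acetylcholine, EC20 level. Compound dosing: single dose, 3 µM nominal final test concentration. Timing: Post-acetylcholine fluorescence recording 140 s. Detection: Fluo-8 calcium fluorescence. Read-out: % activation, ACh-normalized. Benchmarks: ACh EC20 and EC100 wells. Repeats: singlicate, one well per test compound.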
M4 ag: CHRM4 agonism in calcium assay; P08173; CHO-K1 hM4/Gqi5, Fluo-8 calcium fluorescence; vehicle 0%, full acetylcholine response 100%; activation, % at 3 µM; hit rate 0.14% among 360,000; AID 624127;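 active = activation above the run mean over all test wells plus 3 SD, cut at about 32% in these data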;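 also: peak over basal fluorescence ratio per well then scaled between controls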
Each line names hits and unclear results; the compound was inactive in the other large screens; ! = not active in a repeat.

Cc1cc(C)n(-c2ccc(C(=O)Nc3cccc([N+](=O)[O-])c3)cc2)n1	M5 antag 27
CCC(OC(=O)c1ccco1)C(=O)NCc1ccc2c(c1)OCO2 (centres undefined)	CHRM4 PAM 19.3
COc1ccc(C(=O)Oc2ccc3ccc(=O)oc3c2)cc1	none
O=C(NCCCn1ccnc1)C(=O)c1c[nH]c2ccccc12	none
Cc1ccc(S(=O)(=O)n2c(N)nc3ccccc32)cc1	M4 antag 86, M5 antag 76
CN(C(=O)CCN1C(=O)/C(=C/c2ccccc2)SC1=S)C1CCS(=O)(=O)C1 (centres undefined)	CHRM5 PAM 30.5
OCCCNc1ncnc2c1[nH]c1ccccc12	none
COc1cccc(-c2ncc3ccccc3c2COC(=O)CCCC(=O)O)c1	none
CN(C(=O)c1cccc(NC(=O)Cc2cccc(NC(=O)C3CCN(C(=O)C4CCCCC4)CC3)c2)c1)C1CCC1	none
COc1cc(/C=C2\SC(=Nc3ccc(Cl)c(C(=O)O)c3)NC2=O)c(Br)c(Br)c1O	M5 ag 190, M5 antag 43, M4 ag 51
Cc1cccc(C)c1NC(=O)c1ccc2sc([C@@H]3O[C@H](CO)[C@H](O)[C@H](O)[C@H]3O)nc2c1	none
CSc1cccc(N2CC(C(=O)N3CCN(S(=O)(=O)c4ccccc4Cl)CC3)CC2=O)c1 (centres undefined)	none
CCOC(=O)c1ccc(N2C(=O)C(O)=C(C(C)=O)C2c2ccc([N+](=O)[O-])cc2)cc1 (centres undefined)	CHRM5 PAM 19
O=C(O)c1cc([N+](=O)[O-])ccc1NCCCc1ccccc1	M5 ag 35
COC(=O)[C@@]1(Sc2ccc(C)cc2)CC(=O)N(C(=O)/C=C/c2ccccc2)[C@@H]1c1ccccc1	none
CCC(C(=O)Nc1ccc(C(=O)N2CCCC2)cc1)c1ccccc1 (centres undefined)	none
O=S(=O)(Nc1cccc2ncccc12)c1cccs1	M4 antag 36.8
CCCCNc1c(-c2ccc(SC3CCCCC3)c(OC)c2)nc2ccc(C)cn12	M4 antag 35!
NS(=O)(=O)c1ccc(CCNC(=O)c2ccccc2-c2ccccc2)cc1	none
CCOC(=O)c1nn(-c2ccccc2)c(=O)cc1OCC(=O)Nc1ccccc1OCC	none
O=C(NC(NNc1ccc([N+](=O)[O-])cc1)(C(F)(F)F)C(F)(F)F)c1ccc(F)cc1	M5 antag 28.9
CCOc1ccc(OCCSc2nc3ccccc3[nH]2)cc1	none
CC1CC(OC(=O)C(O)c2ccccc2)CC(C)(C)N1C (centres undefined)	M4 antag 41, M5 antag 88
Cc1occc1C(=O)N=Nc1c(O)n(C)c2ccccc12	CHRM4 PAM 29
CN(C)c1ccc(/C=C/c2ccc3ccccc3[n+]2C)cc1	none
Cc1c(NC(=O)Nc2cccc(Cl)c2)c(=O)n(-c2ccccc2)n1C	none
Cc1cccc(NC2SC(=O)NC2=O)c1 (centres undefined)	none
CCCCNC(=O)C1(C)CCN1C(=O)c1ccc2sccc2c1 (centres undefined)	none
CC(OC(=O)CCCN=C1NS(=O)(=O)c2ccccc21)C(=O)N(C)c1ccccc1 (centres undefined)	none
COc1ccc(/C=C2\SC(=O)NC2=S)cc1OC	M4 ag 33
Cc1cnc(-c2nc3ccccc3n2C(C)C(=O)Nc2c(C)cccc2C)cn1 (centres undefined)	none
COc1ccccc1C(CNC(=O)c1cccc(S(=O)(=O)NCc2ccccc2)c1)N(C)C (centres undefined)	M5 antag 38.9
CCOc1ccc(N2CC(O)(c3cccs3)[N+]3=C2CCCC3)cc1 (centres undefined)	M5 antag 35.8
CC1CN(C(=O)CSc2nnc(-c3ccccc3)o2)CC(C)O1 (centres undefined)	CHRM5 PAM 22
CN(C)CCNc1ccc(Cl)cc1[N+](=O)[O-]	M5 antag 30
CC(=O)Nc1ccc(NC(=O)C(C)OC(=O)CNC(=O)c2cccs2)cc1 (centres undefined)	M5 antag 97
C=C1SC(Nc2c(C)cccc2C)=NC12CCCCC2	M4 antag 29
COc1ccc(C(=O)Nn2c(SCc3ccc([N+](=O)[O-])cc3)nc3ccccc3c2=O)cc1	CHRM5 PAM 18.3
CCOC(=O)/C=c1/s/c(=C/c2ccc3cc(OC)ccc3c2)c(=O)n1CC(=O)NCc1ccc2c(c1)OCO2	M5 ag 38.6, M5 antag 37.5
CC(=O)N(C1CC(C)C(C#N)(C#N)C1(C#N)C#N)N(C)C (centres undefined)	none
CC1CCCCN1S(=O)(=O)c1ccc([N+](=O)[O-])cc1 (centres undefined)	M4 antag 28.7
CN(C)c1ccc(/C=C/C(=O)c2ccc(O)cc2)cc1	M5 ag 229, M5 antag 50, M4 ag 51
O=C(NC(Nc1nc2ccc([N+](=O)[O-])cc2s1)(C(F)(F)F)C(F)(F)F)c1ccccc1Cl	M5 antag 49
O=C1CC(c2nc3ccccc3[nH]2)CN1c1ccccc1F (centres undefined)	M4 antag 78
Cc1ccc(N/C(N)=N/c2nc(C)cc(C)n2)cc1	none
COc1ccc(NC(=O)Nc2ccc(OCC(=O)N3CCOCC3)cc2)cc1OC	none
Nc1nc(SCC(=O)Nc2ccc(OC(F)(F)F)cc2)[nH]c(=O)c1NC(=O)c1ccc(Br)o1	M5 antag 34
COc1ccc(CNC(=O)c2sc(=O)n(Cc3ccccc3OC)c2C)cc1	none
COC(=O)CCCCCCCCCC[N+]1(C)CCCCC1	M4 antag 30.7
CCOc1ccccc1N1CCN(C(=O)C2CSC3(C)CCC(=O)N23)CC1 (centres undefined)	none
Cc1ccccc1-c1nc(CS(=O)CC(=O)NCc2ccc3c(c2)OCO3)c(C)o1 (centres undefined)	none
COc1ccc(C(=O)NNC(=O)CCn2nnc(-c3ccc(C)cc3)n2)cc1OC	none
CC(=O)Nc1ccccc1-c1nc2cc(C#N)c(C#N)cc2[nH]c1=O	none
Cc1ccc(OCCCN2CCC(C(O)(c3ccccc3)c3ccccc3)CC2)cc1	M4 antag 62, M5 antag 77
CC(SCC(=O)Nc1ccc(F)cc1)c1nc2ccccc2c(=O)[nH]1 (centres undefined)	CHRM5 PAM 21.7
C(C#CCCCCCCCCC[n+]1ccccc1)#CCCCCCCCCC[n+]1ccccc1	M4 antag 92, M5 antag 99
CC(C)CN(CC(C)C)c1nc(N)c(C#N)c(CC#N)c1C#N	CHRM4 PAM 28
CCOc1ccccc1Nc1nnc(SCC(=O)NC2CCS(=O)(=O)C2)s1 (centres undefined)	none
CCc1cc(C(=O)N2CCCC(CO)(Cc3ccc(F)cc3)C2)n(C)n1 (centres undefined)	none
